Test results as given in ChEMBL document CHEMBL4411287, “Discovery and optimization of a series of 3-substituted indazole derivatives as multi-target kinase inhibitors for the treatment of lung squamous cell carcinoma” (Eur J Med Chem, 2019).
Activity calls are given as the source filed them. No cut-off for these calls is given here.

Legend:
[1] = MRT in ICR(CD-1) mouse at 10 mg/kg, po administered via gavage by triple quadrupole mass spectrometric analysis; assay type: ADME, organism-based; settings: in vivo
How it was run: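 Dosed by gavage at 1 mg/mL in 1% Tween80/water to male ICR mice, 18-22 g, n=3. Blood taken at 0.25, 0.5, 1, 2, 4, 8 and 24 h. Plasma precipitated with methanol:acetonitrile (1:1) containing internal standard, then UPLC-MS/MS on a C18 column with an ammonium acetate/formic acid–acetonitrile gradient. Tmax read directly from the data; MRT calculated per animal from concentration–time curves.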

[2] = Permeability in human Caco2 cells at 5 uM after 120 mins by LC-MS/MS analysis relative to control; assay type: ADME, cell-based; settings: Caco-2, read-out: Fabs
How it was run: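 Caco-2 (C2BBe1) monolayers grown confluent on collagen-coated transwell membranes. Buffer is HBSS with 10 mM HEPES at pH 7.4 and pH 6.8. Compound 5 µM added to the apical or basolateral side; duplicate samples taken at 120 min and analysed by LC-MS/MS. Results given as Papp A→B and B→A and efflux ratio B→A/A→B.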

[3] = biological target: Tyrosine-protein kinase ABL1 (Homo sapiens) (UniProt P00519); experiment: Inhibition of ABL (unknown origin) at 1000 nM relative to control
[4] = biological target: Insulin-like growth factor 1 receptor (Homo sapiens) (UniProt P08069); experiment: Inhibition of IGF1R (unknown origin) at 1000 nM relative to control
How it was run: (§1)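 Purified recombinant kinase domains run in ELISA on precoated poly(Glu,Tyr) 4:1 (20 µg/mL) with 10 µM ATP in 50 mM HEPES pH 7.4, 50 mM MgCl2, 0.5 mM MnCl2, 0.2 mM Na3VO4, 1 mM DTT; 1% DMSO control; 60 min at 37 °C. Phosphotyrosine read by PY99 antibody, HRP anti-mouse IgG, OPD/H2O2 at 490 nm; inhibition = [1−A490/A490control]×100%; two separate experiments.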

[5] = biological target: Platelet-derived growth factor receptor alpha (Homo sapiens) (UniProt P16234); experiment: Inhibition of PDGFR-alpha (unknown origin) at 1000 nM relative to control; how it was run: as §1
[6] = biological target: Hepatocyte growth factor receptor (Homo sapiens) (UniProt P08581); experiment: Inhibition of c-Met (unknown origin) at 100 nM relative to control
How it was run: (§2)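 ELISA with purified recombinant kinase on plates precoated with poly(Glu,Tyr) 4:1 at 20 µg/mL. ATP 10 µM in HEPES pH 7.4 buffer with MgCl2, MnCl2, Na3VO4 and DTT. Run 60 min at 37 °C. Detected with anti-phosphotyrosine PY99, HRP secondary antibody and o-phenylenediamine, read at 490 nm. Inhibition % = [1 − A490/A490 control]×100. 1% DMSO as negative control.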

[7] = biological target: Ephrin type-A receptor 2 (Homo sapiens) (UniProt P29317); experiment: Inhibition of EPH-A2 (unknown origin) at 100 nM relative to control; how it was run: as §1
[8] = biological target: T1, Ephrin type-B receptor 2 (Homo sapiens) (UniProt P29323); experiment: Inhibition of EPH-B2 (unknown origin) at 100 nM relative to control; how it was run: as §1
T1 sequence (whole entry): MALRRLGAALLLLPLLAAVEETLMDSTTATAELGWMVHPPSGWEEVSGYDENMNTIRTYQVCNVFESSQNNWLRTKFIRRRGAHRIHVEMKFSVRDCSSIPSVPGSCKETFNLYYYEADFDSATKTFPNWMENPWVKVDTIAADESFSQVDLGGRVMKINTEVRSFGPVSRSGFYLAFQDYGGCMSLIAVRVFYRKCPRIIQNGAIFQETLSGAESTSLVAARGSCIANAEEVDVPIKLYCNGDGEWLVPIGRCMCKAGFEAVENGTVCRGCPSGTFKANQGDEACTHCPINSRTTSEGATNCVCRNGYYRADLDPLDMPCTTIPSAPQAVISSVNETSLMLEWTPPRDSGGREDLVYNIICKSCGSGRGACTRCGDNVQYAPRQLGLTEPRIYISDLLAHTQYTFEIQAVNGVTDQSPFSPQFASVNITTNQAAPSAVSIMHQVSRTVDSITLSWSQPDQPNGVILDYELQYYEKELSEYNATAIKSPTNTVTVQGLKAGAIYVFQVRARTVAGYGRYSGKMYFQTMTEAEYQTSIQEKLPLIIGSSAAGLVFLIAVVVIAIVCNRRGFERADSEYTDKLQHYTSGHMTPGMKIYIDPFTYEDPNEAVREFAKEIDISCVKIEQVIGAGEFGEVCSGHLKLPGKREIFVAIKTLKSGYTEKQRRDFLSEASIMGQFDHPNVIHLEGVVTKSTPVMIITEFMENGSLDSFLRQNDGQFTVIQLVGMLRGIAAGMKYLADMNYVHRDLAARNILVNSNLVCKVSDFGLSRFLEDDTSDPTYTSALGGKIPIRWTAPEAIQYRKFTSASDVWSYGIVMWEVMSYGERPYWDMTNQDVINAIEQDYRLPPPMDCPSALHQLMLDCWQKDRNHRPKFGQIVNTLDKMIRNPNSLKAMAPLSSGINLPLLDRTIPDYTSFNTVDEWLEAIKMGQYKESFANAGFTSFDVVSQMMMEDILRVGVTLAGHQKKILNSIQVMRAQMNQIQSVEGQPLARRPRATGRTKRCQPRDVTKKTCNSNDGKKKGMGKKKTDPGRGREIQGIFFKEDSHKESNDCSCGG

[9] = biological target: Platelet-derived growth factor receptor beta (Homo sapiens) (UniProt P09619); experiment: Inhibition of PDGFR-beta (unknown origin) at 100 nM relative to control; how it was run: as §1
[10] = biological target: Angiopoietin-1 receptor (Homo sapiens) (UniProt Q02763); experiment: Inhibition of Tie-2 (unknown origin) at 100 nM relative to control; how it was run: as §2
[11] = biological target: Vascular endothelial growth factor receptor 2 (Homo sapiens) (UniProt P35968); experiment: Inhibition of VEGFR2 (unknown origin) at 100 nM relative to control; how it was run: as §2
[12] = biological target: Cyclin-dependent kinase 1 (Homo sapiens) (UniProt P06493); experiment: Inhibition of CDK1 (unknown origin) at 10 nM relative to control
[13] = biological target: Fibroblast growth factor receptor 3 (Homo sapiens) (UniProt P22607); experiment: Inhibition of FGFR3 (unknown origin) at 10 nM relative to control; how it was run: as §1
[14] = biological target: Fibroblast growth factor receptor 2 (Homo sapiens) (UniProt P21802); experiment: Inhibition of FGFR2 in human SNU-16 cells assessed as decrease in ERK phosphorylation at 25 to 200 nM after 2 hrs by Western blot analysis; assay type: cell-based
How it was run: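 SNU-16 cells exposed to compound for 2 h at 37 °C, lysed in 1× SDS sample buffer, resolved by 10% SDS-PAGE and blotted to nitrocellulose; probed for phospho-FGFR, FGFR2, phospho-ERK, ERK and GAPDH, then HRP anti-rabbit or anti-mouse IgG; enhanced chemiluminescence detection.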

NCI-H716 = experiment: Antiproliferative activity against FGFR2 amplified human NCI-H716 cells after 72 hrs by CCK8 assay; assay type: functional, cell-based; settings: NCI-H716, 72 h
How it was run: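 Cells seeded at low density in growth medium and compounds added the next day. Incubated 72 h, then proliferation read by sulforhodamine B, MTT or CCK-8. IC50 obtained by four-parameter concentration-response curve fitting.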

Chain of Platelet-derived growth factor receptor beta (Homo sapiens) (P09619 whole entry): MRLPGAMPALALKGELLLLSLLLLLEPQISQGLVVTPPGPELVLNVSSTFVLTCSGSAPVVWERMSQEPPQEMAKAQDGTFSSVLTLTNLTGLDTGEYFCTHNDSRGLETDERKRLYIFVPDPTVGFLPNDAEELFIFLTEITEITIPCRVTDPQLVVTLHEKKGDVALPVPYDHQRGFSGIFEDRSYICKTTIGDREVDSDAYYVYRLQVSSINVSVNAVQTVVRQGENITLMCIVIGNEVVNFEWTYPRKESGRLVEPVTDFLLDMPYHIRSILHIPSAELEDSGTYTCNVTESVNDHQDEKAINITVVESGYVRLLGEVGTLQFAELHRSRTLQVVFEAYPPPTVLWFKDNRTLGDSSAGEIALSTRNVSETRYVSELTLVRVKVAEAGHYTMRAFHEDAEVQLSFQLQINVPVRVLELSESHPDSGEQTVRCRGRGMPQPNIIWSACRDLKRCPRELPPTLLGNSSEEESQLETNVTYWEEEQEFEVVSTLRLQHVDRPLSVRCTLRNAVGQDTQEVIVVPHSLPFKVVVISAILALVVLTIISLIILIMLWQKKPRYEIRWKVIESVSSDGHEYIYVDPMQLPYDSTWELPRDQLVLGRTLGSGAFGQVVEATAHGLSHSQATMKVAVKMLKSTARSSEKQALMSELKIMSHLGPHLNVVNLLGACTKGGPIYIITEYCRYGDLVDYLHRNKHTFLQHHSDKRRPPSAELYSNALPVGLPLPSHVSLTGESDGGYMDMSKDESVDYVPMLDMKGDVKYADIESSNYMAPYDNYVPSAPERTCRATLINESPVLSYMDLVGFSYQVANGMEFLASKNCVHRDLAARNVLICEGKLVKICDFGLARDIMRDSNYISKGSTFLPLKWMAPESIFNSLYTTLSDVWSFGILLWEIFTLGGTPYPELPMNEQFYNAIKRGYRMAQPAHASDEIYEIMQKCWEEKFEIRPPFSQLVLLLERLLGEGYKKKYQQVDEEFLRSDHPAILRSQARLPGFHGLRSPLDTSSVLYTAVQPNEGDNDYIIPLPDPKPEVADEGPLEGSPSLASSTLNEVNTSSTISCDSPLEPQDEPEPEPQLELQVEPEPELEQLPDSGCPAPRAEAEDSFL
Chain of Insulin-like growth factor 1 receptor (Homo sapiens) (P08069 31-736 limits assumed): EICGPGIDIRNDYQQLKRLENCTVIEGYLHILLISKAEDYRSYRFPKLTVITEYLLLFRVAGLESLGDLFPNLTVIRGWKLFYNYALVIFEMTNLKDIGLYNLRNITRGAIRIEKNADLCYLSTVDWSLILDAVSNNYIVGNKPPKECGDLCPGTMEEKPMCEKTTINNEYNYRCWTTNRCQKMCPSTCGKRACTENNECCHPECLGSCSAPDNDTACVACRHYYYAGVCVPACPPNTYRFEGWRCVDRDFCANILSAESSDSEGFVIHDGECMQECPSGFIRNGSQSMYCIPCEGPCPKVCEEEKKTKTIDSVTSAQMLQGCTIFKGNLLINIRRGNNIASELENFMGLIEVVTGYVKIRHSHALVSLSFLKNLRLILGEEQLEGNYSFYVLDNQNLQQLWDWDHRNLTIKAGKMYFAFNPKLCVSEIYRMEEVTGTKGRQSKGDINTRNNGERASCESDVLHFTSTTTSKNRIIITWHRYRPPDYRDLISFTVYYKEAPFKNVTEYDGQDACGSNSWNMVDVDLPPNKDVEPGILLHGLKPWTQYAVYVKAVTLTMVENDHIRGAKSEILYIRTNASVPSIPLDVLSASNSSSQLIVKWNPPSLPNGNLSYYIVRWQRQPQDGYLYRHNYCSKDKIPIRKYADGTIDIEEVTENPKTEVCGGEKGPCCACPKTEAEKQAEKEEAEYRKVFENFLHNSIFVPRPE
Chain of Insulin-like growth factor 1 receptor (Homo sapiens) (P08069 741-1367 limits assumed): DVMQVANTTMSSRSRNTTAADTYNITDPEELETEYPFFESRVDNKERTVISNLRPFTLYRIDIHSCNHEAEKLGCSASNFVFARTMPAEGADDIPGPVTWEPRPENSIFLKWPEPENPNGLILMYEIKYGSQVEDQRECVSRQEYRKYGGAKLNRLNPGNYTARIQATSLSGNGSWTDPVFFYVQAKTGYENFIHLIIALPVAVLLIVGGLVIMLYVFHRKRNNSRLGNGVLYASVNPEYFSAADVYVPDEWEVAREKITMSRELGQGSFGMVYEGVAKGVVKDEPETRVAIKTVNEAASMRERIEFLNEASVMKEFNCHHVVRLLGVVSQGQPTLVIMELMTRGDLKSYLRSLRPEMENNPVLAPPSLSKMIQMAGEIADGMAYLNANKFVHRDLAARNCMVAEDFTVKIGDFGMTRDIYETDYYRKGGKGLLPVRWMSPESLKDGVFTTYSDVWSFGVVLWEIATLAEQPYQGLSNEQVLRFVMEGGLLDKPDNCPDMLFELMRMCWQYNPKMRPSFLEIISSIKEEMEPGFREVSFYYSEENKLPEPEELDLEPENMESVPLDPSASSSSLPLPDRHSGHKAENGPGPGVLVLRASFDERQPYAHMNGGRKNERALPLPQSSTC
Chain of Fibroblast growth factor receptor 2 (Homo sapiens) (P21802 22-821 limits assumed): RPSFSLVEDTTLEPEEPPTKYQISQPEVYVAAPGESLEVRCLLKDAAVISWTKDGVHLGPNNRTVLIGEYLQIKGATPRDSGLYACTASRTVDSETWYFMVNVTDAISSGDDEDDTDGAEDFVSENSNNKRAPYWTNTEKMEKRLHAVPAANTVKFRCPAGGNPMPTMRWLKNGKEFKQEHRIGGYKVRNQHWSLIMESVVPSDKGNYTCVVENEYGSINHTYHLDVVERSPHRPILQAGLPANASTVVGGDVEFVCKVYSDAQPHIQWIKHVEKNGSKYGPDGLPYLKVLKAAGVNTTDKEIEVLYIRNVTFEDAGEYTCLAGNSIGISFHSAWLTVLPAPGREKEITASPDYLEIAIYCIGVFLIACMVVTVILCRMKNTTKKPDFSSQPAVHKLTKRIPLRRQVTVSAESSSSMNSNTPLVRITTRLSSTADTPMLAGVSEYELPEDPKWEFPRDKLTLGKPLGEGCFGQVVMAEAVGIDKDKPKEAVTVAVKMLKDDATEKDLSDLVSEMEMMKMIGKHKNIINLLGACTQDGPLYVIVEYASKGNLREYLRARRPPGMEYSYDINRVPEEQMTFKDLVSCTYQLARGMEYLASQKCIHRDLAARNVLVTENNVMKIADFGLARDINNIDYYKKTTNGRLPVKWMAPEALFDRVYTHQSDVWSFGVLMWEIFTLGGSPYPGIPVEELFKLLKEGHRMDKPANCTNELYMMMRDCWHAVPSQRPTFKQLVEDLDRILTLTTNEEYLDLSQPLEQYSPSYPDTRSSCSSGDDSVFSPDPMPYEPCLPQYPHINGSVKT
Chain of Platelet-derived growth factor receptor alpha (Homo sapiens) (P16234 whole entry): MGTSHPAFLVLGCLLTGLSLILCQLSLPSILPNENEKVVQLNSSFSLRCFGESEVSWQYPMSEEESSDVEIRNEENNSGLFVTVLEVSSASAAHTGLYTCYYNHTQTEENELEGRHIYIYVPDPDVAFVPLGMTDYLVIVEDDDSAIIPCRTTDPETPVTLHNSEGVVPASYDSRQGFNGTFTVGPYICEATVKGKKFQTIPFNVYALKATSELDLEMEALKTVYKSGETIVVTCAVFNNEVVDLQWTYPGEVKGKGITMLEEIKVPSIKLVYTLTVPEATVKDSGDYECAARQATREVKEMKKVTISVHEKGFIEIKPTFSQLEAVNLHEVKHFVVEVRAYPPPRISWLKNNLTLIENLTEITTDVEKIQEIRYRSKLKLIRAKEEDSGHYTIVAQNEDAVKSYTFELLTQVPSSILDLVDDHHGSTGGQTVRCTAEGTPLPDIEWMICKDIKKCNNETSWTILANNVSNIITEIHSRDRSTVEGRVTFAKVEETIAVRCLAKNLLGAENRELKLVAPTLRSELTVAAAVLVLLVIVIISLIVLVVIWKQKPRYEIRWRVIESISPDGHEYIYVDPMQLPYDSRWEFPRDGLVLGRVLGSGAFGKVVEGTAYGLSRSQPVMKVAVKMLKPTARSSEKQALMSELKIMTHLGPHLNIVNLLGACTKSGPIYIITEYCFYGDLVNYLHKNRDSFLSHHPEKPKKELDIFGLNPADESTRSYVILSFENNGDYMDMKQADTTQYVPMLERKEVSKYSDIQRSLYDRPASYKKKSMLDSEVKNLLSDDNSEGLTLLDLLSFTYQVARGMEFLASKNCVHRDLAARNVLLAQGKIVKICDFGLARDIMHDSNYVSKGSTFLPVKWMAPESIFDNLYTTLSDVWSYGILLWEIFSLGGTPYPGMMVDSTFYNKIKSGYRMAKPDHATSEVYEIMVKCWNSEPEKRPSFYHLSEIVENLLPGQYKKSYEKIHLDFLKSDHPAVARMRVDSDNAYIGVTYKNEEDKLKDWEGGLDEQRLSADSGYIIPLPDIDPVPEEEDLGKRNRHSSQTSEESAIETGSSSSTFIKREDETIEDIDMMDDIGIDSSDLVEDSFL
Chain of Cyclin-dependent kinase 1 (Homo sapiens) (P06493 whole entry, looked up): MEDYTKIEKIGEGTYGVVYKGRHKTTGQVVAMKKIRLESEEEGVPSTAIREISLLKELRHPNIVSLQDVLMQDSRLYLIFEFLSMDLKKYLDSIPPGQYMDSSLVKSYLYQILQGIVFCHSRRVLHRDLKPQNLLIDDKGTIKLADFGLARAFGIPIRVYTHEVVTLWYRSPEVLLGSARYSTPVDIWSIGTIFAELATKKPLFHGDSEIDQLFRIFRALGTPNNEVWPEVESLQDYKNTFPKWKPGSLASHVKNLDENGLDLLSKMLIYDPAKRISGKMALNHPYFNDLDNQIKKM

- MRT [1]: 5.71 h
- Fa at 2 h, 5 µM [2]: 48.6%
- inhibition [3]: 100%
- inhibition [4]: 5.5%
- inhibition [5]: 100%
- inhibition [6]: 0.3%
- inhibition [7]: 100%
- inhibition [8]: 76.7%
- inhibition [9]: 99.1%
- inhibition [10]: 36.4%
- inhibition [11]: 99.2%
- inhibition [12]: -0.1%
- inhibition [13]: 52.3%
- inhibition [14]: Active
- IC50 (NCI-H716): 31.8 nM
SMILES: Cc1ccc(C(=O)Nc2cccc(C(F)(F)F)c2)cc1-c1ccc2c(-c3cnn(C4CC4)c3)n[nH]c2c1
